{"source": "PubChem BioAssay AID624038", "about": "(The Scripps Research Institute Molecular Screening Center, 2012)", "note": "“And” between values parts separate entries of the source, which are not always exact repeats. Identical values can stand only once. Hit rate of the full screen: of about 360,000 compounds, about 1,100 (0.31%) were called active.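 The calls were made as follows: active = activation above the run cutoff, the mean activation of all test compounds plus 3 SD (cut at about 18% in these data); inactive = the rest.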 The sample as a whole holds a higher share of actives than the screen did. More than one record can exist for a structure, and the calls need not agree.", "data": [{"target": "Muscarinic acetylcholine receptor M5 (Homo sapiens) (UniProt P08912)", "sequence (P08912 whole entry, looked up)": "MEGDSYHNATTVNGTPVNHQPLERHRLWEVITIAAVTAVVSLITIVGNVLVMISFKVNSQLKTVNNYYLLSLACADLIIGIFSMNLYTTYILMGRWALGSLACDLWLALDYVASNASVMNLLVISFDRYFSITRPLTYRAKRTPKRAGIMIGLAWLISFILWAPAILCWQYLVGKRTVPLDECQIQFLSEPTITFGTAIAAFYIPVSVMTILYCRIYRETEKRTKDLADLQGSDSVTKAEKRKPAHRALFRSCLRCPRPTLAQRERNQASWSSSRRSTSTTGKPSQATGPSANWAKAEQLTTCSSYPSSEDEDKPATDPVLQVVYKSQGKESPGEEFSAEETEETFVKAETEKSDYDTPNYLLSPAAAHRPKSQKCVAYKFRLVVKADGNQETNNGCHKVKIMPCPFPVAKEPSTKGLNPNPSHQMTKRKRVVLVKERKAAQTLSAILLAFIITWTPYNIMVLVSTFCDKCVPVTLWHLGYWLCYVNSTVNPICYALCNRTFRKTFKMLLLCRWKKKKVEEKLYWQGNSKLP", "experiment": "CHRM5 PAMs potentiating acetylcholine calcium signal – CHO-K1 cells, Fluo-8 calcium fluorescence, primary screen (AID 624038)", "details": "CHO-K1 hM5, Fluo-8 calcium, ACh EC20 PAM; at 3 µM; stronger effect = higher value; 0% = ACh EC20, 100% = ACh EC100", "method_in_brief": "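Assay system: CHO-K1 hM5 cells. Also added: acetylcholine at EC20 concentration, added after compound. Dosing: 3 µM, single dose. Times: compound preincubation 140 s before EC20 acetylcholine addition. Signal: Fluo-8 calcium fluorescence. Measure: % activation relative to EC20 and EC100 ACh responses. Repeats: singlicate, one well per test compound.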", "values": [{"smiles": "CN(C)c1ccc(NC(=S)N(CCc2ccccc2)C2CC(=O)N(c3c(Cl)cccc3Cl)C2=O)cc1", "note": "(stereo not given)", "activation": "8.56% (inactive)"}, {"smiles": "O=C(CN1C(=O)NC(Cc2ccccc2)(Cc2ccccc2)C1=O)NCC1CCCCC1", "activation": "-4.45% (inactive)"}, {"smiles": "O=C(O)C(CCc1ccccn1)c1ccccc1", "note": "(stereo not given)", "activation": "19.2% (active)"}, {"smiles": "COc1ccc(OC)c(S(=O)(=O)NCCC(C)C)c1", "activation": "3.29% (inactive)"}, {"smiles": "COc1ccc(OC)c(S(=O)(=O)Nc2c(C)nn(C)c2C)c1", "activation": "18.8% (active)"}, {"smiles": "O=C(NNC(=O)C1CCC1)c1ccccc1", "activation": "2.72% (inactive)"}, {"smiles": "CCN(CC)Cc1csc2ccc(Br)cc12", "activation": "-8.32% (inactive)"}, {"smiles": "CCCc1nc(N2CCN(C)CC2)c2sc(=S)n(-c3ccccc3)c2n1", "activation": "-2.27% (inactive)"}, {"smiles": "CC(=O)Nc1ccc(N2C(=O)C3C4C=CC(CC4)C3C2=O)cc1", "note": "(stereo not given)", "activation": "3.09% (inactive)"}, {"smiles": "CCOC(=O)c1cnc(-n2nc(C)cc2C)nc1NNc1cc(C)nc(-c2ccccc2)n1", "activation": "0.83% (inactive)"}, {"smiles": "CC1CN(CCOc2ccccc2[N+](=O)[O-])CC(C)O1", "note": "(stereo not given)", "activation": "8.76% (inactive)"}, {"smiles": "CSc1ccc(C(=O)C2CCCN(C(=O)c3ccc(C)nc3)C2)cc1", "note": "(stereo not given)", "activation": "-1.27% (inactive)"}, {"smiles": "CCCNC(=O)COc1coc(CN2CCN(Cc3ccccc3)CC2)cc1=O", "activation": "-3.51% (inactive)"}, {"smiles": "CCOC(=O)N1CCC(NC(=O)C(C)n2c3ccccc3c3cnn(C)c(=O)c32)CC1", "note": "(stereo not given)", "activation": "-5.66% (inactive)"}, {"smiles": "CCCCN(CC)CCNC(=O)c1[nH]c(C)c(C(C)=O)c1C", "activation": "-11.2% (inactive)"}, {"smiles": "Cc1c(-c2ccccc2)nc(N)c(C#N)c1-c1cccs1", "activation": "-5.86% (inactive)"}, {"smiles": "CCOc1cc(C(C(=O)NCC2CCCO2)N(C(=O)Cn2nnc3ccccc32)c2cccc(OC)c2)ccc1O", "note": "(stereo not given)", "activation": "19% (active)"}, {"smiles": "COc1ccc(S(=O)(=O)N2CCN(CC(=O)N3CCNC3=O)CC2)cc1OC", "activation": "2.2% (inactive)"}, {"smiles": "CC(C)C(=O)N1CCN(CCN=CC2=C(O)CC(c3ccco3)CC2=O)CC1", "note": "(stereo not given)", "activation": "18.8% (active) and 2.37% (inactive)"}, {"smiles": "Cc1noc(/C=C/c2ccco2)c1S(=O)(=O)N1CCC(C(=O)N2CCc3ccccc32)CC1", "activation": "-9.2% (inactive)"}, {"smiles": "Cc1ccc(C(c2sc3nc(C)nn3c2O)N2CCN(c3ccccc3)CC2)cc1", "note": "(stereo not given)", "activation": "5.14% (inactive)"}, {"smiles": "CCCCCCCCN1C(=O)[C@H](CC(=O)NCC23CC4CC(CC(C4)C2)C3)C[C@@]2(C(=O)OC)CCCCC=C12", "activation": "-2.23% (inactive)"}, {"smiles": "COc1cccc(OC)c1C(=O)Nc1ccc(N2CCCCC2)cc1", "activation": "20.9% (active)"}, {"smiles": "Cc1ccc(C(C(=O)NCc2ccco2)N(CC2CCCO2)C(=O)Cn2nnc3ccccc32)cc1", "note": "(stereo not given)", "activation": "-1.09% (inactive)"}, {"smiles": "O=C(CCC(=O)n1ncc2ccccc21)NCc1ccccc1Cl", "activation": "-1.46% (inactive)"}, {"smiles": "CC(C)(C)NC(=O)CN(C(=O)c1csnn1)c1ccccc1-c1ccccc1", "activation": "-2.48% (inactive)"}, {"smiles": "O=C(Cc1ccccc1Cl)N1CCN(c2ccccn2)CC1", "activation": "-0.15% (inactive)"}, {"smiles": "O=C(COC(=O)c1ccc(Cl)nc1)NCc1cccs1", "activation": "-12.7% (inactive)"}, {"smiles": "CC(C)C(=O)Nc1ccc2c(c1)oc1ccccc12", "activation": "-7.04% (inactive)"}, {"smiles": "C=CCN1C(=O)C(O)(CC(=O)c2ccccn2)c2ccccc21", "note": "(stereo not given)", "activation": "0.57% (inactive)"}, {"smiles": "CCC(C(=O)N1CCN(S(=O)(=O)c2sc(C(=O)O)c(C)c2C(=O)O)CC1)c1ccccc1", "note": "(stereo not given)", "activation": "5.73% (inactive)"}, {"smiles": "C=CC[C@@H](CC(=O)N[C@@H](CO)Cc1ccccc1)C(=O)N[C@H](COC(=O)[C@H](CC=C)CC(=O)OC(C)(C)C)Cc1ccccc1", "activation": "12.5% (inactive)"}, {"smiles": "C[C@H]1COC(=O)[C@H](CC(=O)OC(C)(C)C)C/C=C\\C[C@@H](CC(=O)N[C@H](CO)Cc2ccccc2)C(=O)N1", "activation": "20.5% (active)"}, {"smiles": "COc1ccc(/C=C(/NC(=O)c2ccco2)C(=O)Nc2ccc(C(C)=O)cc2)cc1", "activation": "5.57% (inactive)"}, {"smiles": "c1ccc(CCc2ccccn2)cc1", "activation": "-5.1% (inactive)"}, {"smiles": "CC1(C)CC(=O)C(C=NCCN2CCN(C(=S)Nc3cccc(Cl)c3)CC2)=C(O)C1", "activation": "0.98% (inactive)"}, {"smiles": "CC(=O)Nc1ccc(S(=O)(=O)NCCc2ccccc2)cc1", "activation": "-2.74% (inactive)"}, {"smiles": "O=C(NNc1nc(N2CCCC2)nc(N2CCCC2)n1)c1ccccc1", "activation": "6.43% (inactive)"}, {"smiles": "Cc1ccc(CNC(=O)CCN2C(=O)[C@@H]3Cc4ccccc4CN3C2=O)cc1", "activation": "-3.61% (inactive)"}, {"smiles": "Cc1nc(Nc2ccccc2C)c2cnn(C)c2n1", "activation": "-2.69% (inactive)"}, {"smiles": "CCOC(=O)C(C)N(c1ccccc1Cl)S(C)(=O)=O", "note": "(stereo not given)", "activation": "4.74% (inactive)"}, {"smiles": "C[C@H](NC(=O)c1[nH]cnc1C(=O)Nc1nccs1)c1ccccc1", "activation": "6.95% (inactive)"}, {"smiles": "Cc1nn(Cc2ccc(F)cc2)c(C)c1NC(=O)c1cccnc1Cl", "activation": "24.4% (active)"}, {"smiles": "NC1=C([N+](=O)[O-])C(c2ccccc2)C2=C(CCCC2=O)O1", "note": "(stereo not given)", "activation": "23.6% (active)"}, {"smiles": "Cc1nc2sc(C(c3ccco3)N3CCOCC3)c(O)n2n1", "note": "(stereo not given)", "activation": "20.1% (active)"}, {"smiles": "CCCNC(=O)C1(C)CCN(Cc2ccc(Cl)c(Cl)c2)C1", "note": "(stereo not given)", "activation": "0.24% (inactive)"}, {"smiles": "O=C(COC(=O)/C=C/c1nc2ccccc2s1)Nc1ccccc1Oc1ccccc1", "activation": "1.93% (inactive)"}, {"smiles": "COC(=O)c1ccc(Oc2nc(NC(C)C)nc(SC)n2)cc1", "activation": "2.31% (inactive)"}, {"smiles": "CSCC(=O)N1CCCC(C(=O)c2cc(F)ccc2F)C1", "note": "(stereo not given)", "activation": "-4.39% (inactive)"}, {"smiles": "Cc1cc(C)nc(-n2nc(C)cc2NC(=O)c2ccc(F)cc2F)n1", "activation": "3.36% (inactive)"}, {"smiles": "CC(C)CN1CCNC(=O)C1CC(=O)N(C)CC1CCOCC1", "note": "(stereo not given)", "activation": "1.55% (inactive)"}, {"smiles": "CC(=O)N1c2ccc(S(=O)(=O)N3CCC(C(=O)NC4CCCCC4C)CC3)cc2CC1C", "note": "(stereo not given)", "activation": "-5.55% (inactive)"}, {"smiles": "CCn1ccnc1CN(C)C(=O)c1ccc2nc(Cc3ccc(OC)cc3)oc2c1", "activation": "-3.69% (inactive)"}, {"smiles": "CCOC(=O)c1cnc2c(c(C)nn2CC)c1Cl", "activation": "0.72% (inactive)"}, {"smiles": "CCC(C)NC(=O)c1ccccc1NC(=O)c1ccccc1N(C)S(C)(=O)=O", "note": "(stereo not given)", "activation": "2.75% (inactive)"}, {"smiles": "O=C1COc2ccc(C(=O)COC(=O)c3ccccc3Cl)cc2N1", "activation": "-8.98% (inactive)"}, {"smiles": "CCOC(=O)c1c(C)[nH]c(C(=O)NCCN2CCOCC2)c1C", "activation": "-4.21% (inactive)"}, {"smiles": "COc1ccc2c(c1OC)C(=O)OC2Nc1nc(-c2ccccc2)cs1", "note": "(stereo not given)", "activation": "4.62% (inactive)"}, {"smiles": "O=C(CCn1c(=O)oc2ccccc21)Nc1ccon1", "activation": "3.01% (inactive)"}, {"smiles": "CN(C)c1ccc(/C=N/NC(=O)C(O)c2ccc(Br)cc2)cc1", "note": "(stereo not given)", "activation": "20.2% (active)"}, {"smiles": "CC(NC(=O)C(=O)N/N=C/c1ccc(Cl)cc1)c1ccccc1", "note": "(stereo not given)", "activation": "-5.3% (inactive)"}, {"smiles": "Cc1cccc(-c2noc(-c3ccc(F)cc3)n2)c1", "activation": "18.1% (active)"}, {"smiles": "CCN(Cc1nc2ccccc2c(=O)[nH]1)Cc1cc(=O)oc2cc(C)c(C)cc12", "activation": "-12.3% (inactive)"}, {"smiles": "CSc1ncc(Sc2ccccc2)c(C(=O)O)n1", "activation": "23.2% (active)"}, {"smiles": "COc1ccc(NC(=O)C(C)SCc2ccccc2)cc1", "note": "(stereo not given)", "activation": "3.94% (inactive)"}, {"smiles": "CCCCOP(=O)(c1ccc(N(C)C)cc1)C(O)c1cc(OC)ccc1OC", "note": "(stereo not given)", "activation": "4.18% (inactive)"}, {"smiles": "CCOc1ccccc1NC(=O)NC1CCCCCCC1", "activation": "-0.6% (inactive)"}, {"smiles": "COC(=O)c1ccc(C)c(NC(=O)C2CC(=O)N(C3CCCC(C)C3C)C2)c1", "note": "(stereo not given)", "activation": "0.01% (inactive)"}, {"smiles": "CCC(NC(=O)c1ccccc1NC(=O)c1ccccc1)C(=O)NNC(=O)CSc1nc2ccccc2o1", "note": "(stereo not given)", "activation": "-8.71% (inactive)"}, {"smiles": "COc1cc(CNCc2ccc3c(c2)OCO3)c([N+](=O)[O-])cc1OC", "activation": "-5.12% (inactive)"}, {"smiles": "COC(=O)c1cccc([N+](=O)[O-])c1CS(=O)(=O)c1ccc(C)cc1", "activation": "-5.08% (inactive)"}, {"smiles": "N#Cc1c(-c2ccccc2)c(-c2ccccc2)n[nH]c1=O", "activation": "20.6% (active)"}, {"smiles": "COc1ccc(C2=NN(C(=O)CSc3nnnn3C)C(c3ccco3)C2)cc1", "note": "(stereo not given)", "activation": "8.48% (inactive)"}, {"smiles": "OC[C@H]1O[C@@H](c2nc(-c3nc(-c4ccc(F)cc4)no3)cs2)[C@H](O)[C@@H](O)[C@H]1O", "activation": "-2.26% (inactive)"}, {"smiles": "COc1ccc(/C=N/NC(=O)C(C)N(c2ccc(OC)cc2)S(C)(=O)=O)cc1", "note": "(stereo not given)", "activation": "-7.14% (inactive)"}, {"smiles": "N#CC1=C(N)OC2=C(C(=O)CCC2)C1C1CC=CCC1", "note": "(stereo not given)", "activation": "-4.35% (inactive)"}, {"smiles": "O=C(OC12CC3CC(CC(C3)C1)C2)c1ccc(NCc2cc(O)ccc2O)cc1", "activation": "21.9% (active)"}, {"smiles": "CC(NC(=O)C(=O)Nc1nccs1)c1ccccc1", "note": "(stereo not given)", "activation": "20.9% (active)"}, {"smiles": "CC(C)(C)C1CCC(OC(=O)CCC(=O)Nc2ccccc2)CC1", "note": "(stereo not given)", "activation": "-2.13% (inactive)"}, {"smiles": "COc1ccc(NC(=O)CC(NC(C)c2ccccc2)C(=O)O)cc1", "note": "(stereo not given)", "activation": "-1.9% (inactive)"}]}]}
